Among the data in the RNAGym collection of RNA variant scans (doi:10.1002/anie.201605470) are self-cleavage values, retold here.

The chains are these.
B1: Osa-1-4 twister ribozyme (parent)
chain: CCGCCUAACACUGCCAAUGCCGGUCCCAAGCCCGGAUAAAAGUGGAGGGGGCGG

The data set covers variants of B1. In words: self-cleavage, relative activity (ratio to wild type); higher = more cleavage; co-transcriptional. In outline: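 A DNA template encoding a 54-nucleotide twister ribozyme from Oryza sativa was made so that each of the 48 positions downstream of the cleavage site carried 97 % wild-type base and 1 % of each other base. Transcription in vitro ran for 2 h at 37 °C, during which the ribozyme could cleave itself. Reverse transcription used a template-switching oligonucleotide, and the products were PCR-amplified and deep-sequenced. Each read was scored as cleaved or uncleaved by whether upstream sequence was present, and relative activity is the fraction cleaved normalised to wild type.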
Regarding C9G G34U, the self-cleavage was found to be 0.12. The same measure for C9G G34A: 0.29; for C9G G34C: 0.3; for C9G G30A: 0.02. For the variant C9G G30C, the self-cleavage turned out to be 0.04. With C9G G30U, the self-cleavage amounted to 0.04. The same measure for C9A G13U: 0.04; for C9A G13C: 0.03; for C9A G13A: 0.02. The same measure for A8U C31A: 0.03.

With A8U C31G, the self-cleavage came to 0.05. Regarding A8U C31U, the self-cleavage stood at 0.06.

Consider C9G G42A, for which the self-cleavage came to 0.11.

Regarding C9G G42U, the self-cleavage came to 0.05. As for C9G G42C, the self-cleavage turned out to be 0.07. With C9A G19A, the self-cleavage came to 0.1.

Take C9A G19U: the self-cleavage is 0.07. With C9A G19C, the self-cleavage was 0.04. Then C9U U12C, with 0.05. Then C9U U12G, with 0.06; and C9U U12A, with 0.24.

For A8U G48A, the self-cleavage is 0.05.

Take A8U G48U: the self-cleavage came out at 0.04.

A8U G48C: the self-cleavage was found to be 0.05. On to C9A G50C, for which the self-cleavage was determined as 0.38. Then C9A G50U, with 0.5; and C9A G50A, with 0.13; and C9A G42A, with 0.09. For C9A G42U, the self-cleavage was 0.03. On to C9A G42C, for which the self-cleavage worked out at 0.04. Then A8U G51C, with 0.04; and A8U G51U, with 0.08. Turning to A8U G51A, the self-cleavage came out at 0.14. The same measure for C9U G30A: 0.02; for C9U G30U: 0.02; for C9U G30C: 0.03. As for C9U G48U, the self-cleavage turned out to be 0.03. The same measure for C9U G48A: 0.03.

Consider C9U G48C, for which the self-cleavage was 0.04. Then C9U G34A, with 0.41; and C9U G34C, with 0.11; and C9U G34U, with 0.28. For the variant C9G G49C, the self-cleavage was 0.06. Regarding C9G G49A, the self-cleavage stood at 0.09. For C9G G49U, the self-cleavage came out at 0.09.

Take C9U G49U: the self-cleavage was found to be 0.05.

As for C9U G49C, the self-cleavage worked out at 0.04.

As to C9U G49A, the self-cleavage amounted to 0.06.

For C9A G51A, the self-cleavage came to 0.13. The same measure for C9A G51C: 0.02. The same measure for C9A G51U: 0.05; for C9U G50C: 0.73. The same measure for C9U G50U: 0.86; for C9U G50A: 0.28; for A8U G13A: 0.05.

In the case of A8U G13C, the self-cleavage was determined as 0.03. As for A8U G13U, the self-cleavage is 0.02.

As for C9U G51C, the self-cleavage is 0.04. Then C9U G51U, with 0.11; and C9U G51A, with 0.28; and A8U G45A, with 0.05. As for A8U G45C, the self-cleavage came to 0.04. In the case of A8U G45U, the self-cleavage was 0.08.

Take A10C A41C: the self-cleavage turned out to be 0.05. Then A10C A41U, with 0.06; and A10C A41G, with 0.11; and A10C A17G, with 0.1.

A10C A17U: the self-cleavage is 0.08.

With A10C A17C, the self-cleavage was determined as 0.03. With C9U U43C, the self-cleavage was 0.16. Then C9U U43A, with 0.68; and C9U U43G, with 0.4. The same measure for C9A G23C: 0.01; for C9A G23A: 0.06; for C9A G23U: 0.02. Then A8U U12G, with 0.07; and A8U U12C, with 0.06; and A8U U12A, with 0.1. For the variant A8U G22U, the self-cleavage was 0.08. As to A8U G22C, the self-cleavage amounted to 0.03.

As to A8U G22A, the self-cleavage amounted to 0.12. Then A8U G47A, with 0.06; and A8U G47U, with 0.05; and A8U G47C, with 0.05.

On to A10C A29G, for which the self-cleavage came to 0.03.

With A10C A29U, the self-cleavage came out at 0.02. Then A10C A29C, with 0.02; and A8U G35A, with 0.27; and A8U G35C, with 0.08. The same measure for A8U G35U: 0.18; for C9G G35A: 0.47. Then C9G G35C, with 0.16.

For C9G G35U, the self-cleavage stood at 0.44.

With C9U G22C, the self-cleavage was determined as 0.03. Then C9U G22A, with 0.68. As to C9U G22U, the self-cleavage was 0.26. Then C9G, with 0.93; and C9U, with 0.78. C9A: the self-cleavage turned out to be 0.48.

As to C9G G23A, the self-cleavage came out at 0.24. Then C9G G23C, with 0.07. Then C9G G23U, with 0.04; and C9A G47U, with 0.03. Then C9A G47C, with 0.03. Turning to C9A G47A, the self-cleavage amounted to 0.05. The same measure for C9U G47C: 0.02. C9U G47A: the self-cleavage was determined as 0.06. Consider C9U G47U, for which the self-cleavage is 0.06. The same measure for C9A U12A: 0.16.

On to C9A U12C, for which the self-cleavage is 0.1. The same measure for C9A U12G: 0.08; for A10C A46G: 0.03; for A10C A46U: 0.02. A10C A46C: the self-cleavage amounted to 0.02. With A10C A38U, the self-cleavage was 0.08.

Turning to A10C A38C, the self-cleavage was found to be 0.07. In the case of A10C A38G, the self-cleavage was 0.08. Then C9A G53A, with 0.29; and C9A G53C, with 0.03; and C9A G53U, with 0.09.

For the variant A8U G49C, the self-cleavage was determined as 0.04.

A8U G49A: the self-cleavage came to 0.05.

For the variant A8U G49U, the self-cleavage was found to be 0.05.

As for A10C A39C, the self-cleavage came to 0.05.

Turning to A10C A39G, the self-cleavage amounted to 0.06. Then A10C A39U, with 0.05; and C9G G54U, with 0.73. Then C9G G54A, with 0.71; and C9G G54C, with 0.77; and C9U G13U, with 0.01. The same measure for C9U G13A: 0.04; for C9U G13C: 0.01. As to A8U U37G, the self-cleavage came to 0.54. Then A8U U37A, with 0.31.

On to A8U U37C, for which the self-cleavage worked out at 0.36. The same measure for C9G G51C: 0.06; for C9G G51U: 0.12.

With C9G G51A, the self-cleavage was 0.23. For the variant C9U G23U, the self-cleavage was 0.03. Then C9U G23C, with 0.03; and C9U G23A, with 0.12; and A10C, with 0.12. The same measure for A8U G54C: 0.13; for A8U G54A: 0.17; for A8U G54U: 0.32.

In the case of A8U C15U, the self-cleavage stood at 0.08.

Regarding A8U C15G, the self-cleavage came out at 0.15. C9A G22A: the self-cleavage amounted to 0.34. Turning to C9A G22C, the self-cleavage came to 0.03. The same measure for C9A G22U: 0.12.

Turning to A8U C27G, the self-cleavage stood at 0.05. For the variant A8U C27U, the self-cleavage came out at 0.07.

In the case of A8U C27A, the self-cleavage was 0.06.

For C9A G44U, the self-cleavage worked out at 0.63.

Take C9A G44A: the self-cleavage was 0.47. The same measure for C9A G44C: 0.5; for C9U G35U: 0.59; for C9U G35C: 0.21. The same measure for C9U G35A: 0.53; for A8U G34U: 0.1. The same measure for A8U G34A: 0.13; for A8U G34C: 0.09; for C9G G19C: 0.06. In the case of C9G G19A, the self-cleavage stood at 0.2. The same measure for C9G G19U: 0.11; for C9U G53A: 0.63. Take C9U G53U: the self-cleavage amounted to 0.17.
